Test results reported in ChEMBL document CHEMBL1275441, “Effect of impaired renal function on the pharmacokinetics of tomopenem (RO4908463/CS-023), a novel carbapenem” (Antimicrob Agents Chemother, 2008).

Columns and labels:
[1] = Tmax in human with creatinine clearance of 50-79 ml/min at 1500 mg, iv administered as single dose; type: ADME, organism-based; settings: in vivo
Outline: (§1)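 Eight subjects per CL_CR group (Cockcroft-Gault) received 1,500 mg i.v. over 60 min. Plasma was sampled predose and from 1 to 48 h, mixed with equal-volume 0.5 M MOPS pH 6.0, frozen at −70°C light-protected, and assayed by a validated method. Parameters were derived noncompartmentally from actual times, with T_max taken from raw data as a median and CL/V_ss as means ± SD.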

[2] = Total clearance in human with creatinine clearance of 50-79 ml/min at 1500 mg, iv administered as single dose measured after 60 mins; type: ADME, organism-based; settings: in vivo; outline: as §1
[3] = test system: Homo sapiens; experiment: Drug metabolism in human with creatinine clearance of =< 30 ml/min assessed as RO4957463 apparent half life at 1500 mg, iv administered as single dose; type: ADME, organism-based; settings: in vivo
Outline: (§2)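 Single 1,500 mg i.v. infusion over 60 min, eight subjects per renal-function group (creatinine clearance by Cockcroft-Gault at screening). Blood was sampled predose and at 1–48 h, and the plasma was stabilized 1:1 with 0.5 M MOPS pH 6.0, kept from light and frozen at −70°C. Parent and metabolite were measured by a validated bioanalytical method. Noncompartmental analysis: t1/2 = ln2/λz from ≥3 terminal points, Cmax/Tmax from raw data, ratio = AUC∞ metabolite/parent.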

[4] = Apparent half-life in human with creatinine clearance of 50-79 ml/min at 1500 mg, iv administered as single dose; type: ADME, organism-based; settings: in vivo; outline: as §2
[5] = test system: Homo sapiens; experiment: Drug excretion in human with creatinine clearance of 30-49 ml/min at 1500 mg, iv administered as single dose after 24 hrs; type: ADME, organism-based; settings: in vivo
Outline: (§3)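 After a single 1,500 mg i.v. infusion over 60 min, urine was collected 0–6, 6–12 and 12–24 h post-dose, with volume and pH recorded. Aliquots were mixed 1:1 with 0.5 M MOPS, protected from light and frozen at −70°C. Parent and metabolite were assayed by a validated method. CLR = Ae24/plasma AUC24. n = 8 per group, mean ± SD.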

[6] = Volume of distribution at steady state in human with creatinine clearance of => 80 ml/min at 1500 mg, iv administered as single dose measured after 60 mins; type: ADME, organism-based; settings: in vivo, read-out: Vdss; outline: as §1
[7] = test system: Homo sapiens; experiment: Drug metabolism in human with creatinine clearance of 50-79 ml/min assessed as RO4957463 Tmax at 1500 mg, iv administered as single dose measured after 60 mins; type: ADME, organism-based; settings: in vivo, 1 h; outline: as §2
[8] = test system: Homo sapiens; experiment: Ratio of RO4957463 AUC (infinity) to compound AUC (infinity) in human with creatinine clearance of 30-49 ml/min at 1500 mg, iv administered as single dose measured after 60 mins; type: ADME, organism-based; settings: in vivo, 1 h; outline: as §2
[9] = Tmax in human with creatinine clearance of => 80 ml/min at 1500 mg, iv administered as single dose; type: ADME, organism-based; settings: in vivo; outline: as §1
[10] = Volume of distribution at steady state in human with creatinine clearance of =< 30 ml/min at 1500 mg, iv administered as single dose measured after 60 mins; type: ADME, organism-based; settings: in vivo, read-out: Vdss; outline: as §1
[11] = Tmax in human with creatinine clearance of =< 30 ml/min at 1500 mg, iv administered as single dose; type: ADME, organism-based; settings: in vivo; outline: as §1
[12] = Total clearance in healthy human at 700 mg, iv administered as single dose; type: ADME, organism-based; settings: in vivo
[13] = Dose normalized excretion in human with creatinine clearance of => 80 ml/min at 1500 mg, iv administered as single dose after 24 hrs; type: ADME, organism-based; settings: in vivo, read-out: Activity; outline: as §3
[14] = test system: Homo sapiens; experiment: Drug metabolism in human with creatinine clearance of 50-79 ml/min assessed as RO4957463 apparent half life at 1500 mg, iv administered as single dose; type: ADME, organism-based; settings: in vivo; outline: as §2
[15] = Renal clearance in human with creatinine clearance of =< 30 ml/min at 1500 mg, iv administered as single dose after 24 hrs; type: ADME, organism-based, Kidney; settings: in vivo, read-out: CL_renal (converted)
Outline: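 Single 1,500 mg i.v. infusion over 60 min, with 8 subjects per renal-function group (CL_CR by Cockcroft-Gault at screening). Urine was collected at 0–6, 6–12 and 12–24 h, volume and pH recorded, and aliquots mixed 1:1 with 0.5 M MOPS. Samples were frozen at −70°C, protected from light, and assayed by a validated method. CL_R = A_e24/AUC₂₄.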

[16] = test system: Homo sapiens; experiment: Drug metabolism in human with creatinine clearance of => 80 ml/min assessed as RO4957463 AUC (infinity) at 1500 mg, iv administered as single dose measured after 60 mins; type: ADME, organism-based; parameters: dose 1500 mg, route intravenous, time infinity; settings: in vivo, 1 h; outline: as §2
[17] = test system: Homo sapiens; experiment: Drug metabolism in human with creatinine clearance of 30-49 ml/min assessed as RO4957463 Cmax at 1500 mg, iv administered as single dose measured after 60 mins; type: ADME, organism-based; parameters: dose 1500 mg, route intravenous; settings: in vivo, 1 h; outline: as §2
[18] = Dose normalized excretion in human with creatinine clearance of =< 30 ml/min at 1500 mg, iv administered as single dose after 24 hrs; type: ADME, organism-based; settings: in vivo, read-out: Activity; outline: as §3
[19] = test system: Homo sapiens; experiment: Drug metabolism in human with creatinine clearance of => 80 ml/min assessed as RO4957463 Cmax at 1500 mg, iv administered as single dose measured after 60 mins; type: ADME, organism-based; parameters: dose 1500 mg, route intravenous; settings: in vivo, 1 h; outline: as §2
[20] = Apparent half-life in human with creatinine clearance of => 80 ml/min at 1500 mg, iv administered as single dose; type: ADME, organism-based; settings: in vivo; outline: as §2
[21] = Total clearance in human with creatinine clearance of =< 30 ml/min at 1500 mg, iv administered as single dose after 60 mins after 60 mins; type: ADME, organism-based; settings: in vivo; outline: as §1
[22] = test system: Homo sapiens; experiment: Drug metabolism in human with creatinine clearance of =< 30 ml/min assessed as RO4957463 AUC (infinity) at 1500 mg, iv administered as single dose measured after 60 mins; type: ADME, organism-based; parameters: dose 1500 mg, time infinity, route intravenous; settings: in vivo, 1 h; outline: as §2
[23] = Volume of distribution at steady state in human with creatinine clearance of 30-49 ml/min at 1500 mg, iv administered as single dose measured after 60 mins; type: ADME, organism-based; settings: in vivo, read-out: Vdss; outline: as §1
[24] = test system: Homo sapiens; experiment: Ratio of RO4957463 AUC (infinity) to compound AUC (infinity) in human with creatinine clearance of => 80 ml/min at 1500 mg, iv administered as single dose measured after 60 mins; type: ADME, organism-based; settings: in vivo, 1 h; outline: as §2
[25] = test system: Homo sapiens; experiment: Drug metabolism in human with creatinine clearance of => 80 ml/min assessed as RO4957463 Tmax at 1500 mg, iv administered as single dose; type: ADME, organism-based; settings: in vivo; outline: as §2
[26] = test system: Homo sapiens; experiment: Drug excretion in human with creatinine clearance of => 80 ml/min at 1500 mg, iv administered as single dose after 24 hrs; type: ADME, organism-based; settings: in vivo; outline: as §3
[27] = AUC (infinity) in human with creatinine clearance of 30-49 ml/min at 1500 mg, iv administered as single dose measured after 60 mins; type: ADME, organism-based; parameters: dose 1500 mg, route intravenous, time infinity; settings: plasma; outline: as §2

`C[C@@H](O)[C@H]1C(=O)N2C(C(=O)O)=C(S[C@H]3C[C@@H](C(=O)N4CC[C@H](NC(=O)CNC(=N)N)C4)N(C)C3)[C@H](C)[C@H]12` [TOMOPENEM] gave a Tmax [1] of 1 h, a clearance [2] of 84.7 mL/min and a t1/2 [3] of 25.3 h. For the same compound, the half-life [4] was 3 h, the Activity [5] was 939 mg and the Vd [6] was 18.8 L. The Tmax [7] was 1 h, the Ratio [8] was 0.21 and the Tmax [9] was 1 h. It also gave a Vd [10] of 16.4 L, a Tmax [11] of 1.02 h and a clearance [12] of 135 mL/min. It also gave a dose excreted at 24 h [13] of 57.4%, a t1/2 [14] of 5.02 h and a CL renal at 24 h [15] of 9.83 mL/min. For the same compound, the AUC [16] was 18.5 µg·h/mL, the Cmax [17] was 5240 ng/mL and the dose excreted at 24 h [18] was 41.2%. For the same compound, the Cmax [19] was 3510 ng/mL, the half-life [20] was 2.23 h and the clearance [21] was 25.3 mL/min. The AUC [22] was 490 µg·h/mL, the Vd [23] was 17.2 L and the Ratio [24] was 0.1. The Tmax [25] was 1.01 h, the Activity [26] was 862 mg and the AUC(0-inf) [27] was 517 µg·h/mL.
